Data on 37 variants can be found in the RNAGym collection of RNA variant scans (doi:10.1126/science.aae0568).

This sample holds only a part of the variants without activity.

The chains are these.
B1: tRNA (parent)
chain: GUUCCGUUGGCGUAAUGGUAACGCGUCUCCCUCCUAAGGAGAAGACUGCGGGUUCGAGUCCCGUACGGAACG

The variants in the data set derive from B1. Nature of the data set: yeast fitness relative to wild type (ratio to wild type); higher = fitter; tRNA-Arg(CCU), competitive growth, 37 C, YPD. The method, boiled down: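 A pool of Saccharomyces cerevisiae strains, each with a tRNA-Arg(CCU) gene variant at the native genomic locus, was competed in YPD at 37°C for 24 hours across six parallel replicates. The variants had been chemically synthesised at a 3% per-site mutation rate over 69 sites, and gene amplicons before and after competition were read by 100-nucleotide paired-end sequencing. Darwinian fitness relative to wild type rested on changes in genotype frequencies. Genotypes required ≥ 100 starting reads, and estimates < 0.5 were set to 0.5.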
In the case of GUAUCGUUGACGUAAUGGUAACGCGUCUCCCUGGUAAGGAGAAGACUGCGGGUUCGUGUCCCGUACGGAACG, the yeast fitness is at most 0.5.
For GUUCCGUUGGCGUAAUGGUGACGCGUCUCCCUCCUAAGGAGAAGACUGCGGGUUCGCGUCCCGUACGGAACG, the yeast fitness worked out at 0.642.
For GUUCCGUUGGCGUAAUGGCAACGCGUGUCCCUCCUAAGGAGAAGAUUGCGGGUUCGAGUCCCGUACGGAACG, the yeast fitness stood at 0.673.
Take GUUUCGUUGGCGUAAUGGUAACGCGUCUCACUCCUAAGGAGAAGACUGCGGGUUCGAGUCCUGUACGGAACG: the yeast fitness was 0.792.
Regarding GUUCCGUUGGCGUAAUGGUAACGCGUCUCCCUCCUGUGGAGAAGACUGCGGGUUCGAGUCCCGUACAGAACG, the yeast fitness is at most 0.5.
As to GUUCCGUUGGCGUAAUGGGAACGCGUCGCCCUCCUAAGGAGAAGACUGCGGGUUCGAGUCCCGUACGGAACG, the yeast fitness was determined as 0.551.
As to GUUCAGUUGGGGUAAUGGUAUCGCGUCUCCCUCCUAAGGAGAAGACUGCGGGUUCGAGUCCCGUACGGAACG, the yeast fitness is 0.505.
As to GUUUCGUUGGCGUAAUGGUAACGCGUCUCCGUCCUAAGGAGAAGACUGCGGGUUUGAGUCCCGUACGGAACG, the yeast fitness is 0.579.
For GUUCAGUUAGCGUAAUGGUAACGCAUCUCCCUCCUAAGGAGAAGACUGCGGGUUCGAGUCCCGUACGGUACG, the yeast fitness was at most 0.5.
Turning to GUGCCGUUGGCGUAAUGGUAACGCGUCUCCCUCCUAAGGAGAAAACUGCGGGUUCGAGUCCCGUAUGGAACG, the yeast fitness is 0.582.
As to GUUCCGUUGGCGUAAUGGUAACGCGUCUCCCUCCUAGGGAGAAGAAUGCGGGUUCGAGUCCCGUACGGAACG, the yeast fitness was 0.774.
Consider GUUCCGUUGGCGUAAUGGUAACGCGUCUCCCUCCUAAGGAGGUGAUUGCGGGUUCGAGUCCUGUACGGAACG, for which the yeast fitness is 0.551.
Take GUUCCGUUGGCGUAGUGGUAACGCGUCUCCCUCCUAAGGAGAAGACUGCGGGUUCGACUCCGGUACGGAACG: the yeast fitness was at most 0.5.
Regarding GUUCCGUUGGCGUAAUGGUAACGCGUCUCCCAUCUAAGGAGAAGACUGCGGGUUCGAGUCCCGUACGGAACG, the yeast fitness was 0.597.
On to GUUCCGUUGGCGUAAUGGUAACGCGUAUCCCUCCUAAGGAGAAGACUGCGGGUUCGAGUCUCGUAUGGAACG, for which the yeast fitness was at most 0.5.
For the variant GUUCCGUUGGCGUAAUGGUAAUGCGUCUCCCUCCUCAGGAGAAGCCUGCGGGUUGGAGUCCAGUACGAAACG, the yeast fitness was at most 0.5.
With GUUCCGUUGGCGUAAUGGUAACGCGUCUCCCUCCUAAGGAGAACACUGCGGGUUCGAGUCCUGUAGGGAACG, the yeast fitness was at most 0.5.
With GUUCCAUUGGCGUAAUGGUAACGCGUCUCCCUCCUAAGGAGAAGACUGAGGGUUCGAGUCCCAUACGGAACG the figure was at most 0.5; with GUUCCAUUGGCGUAAUGGUAACGCCUCUCCCUCCUAAGGAGAAGACUCCGGGUUCGAGUCCCGUACGGAACG, 0.654.
Turning to GUUCAGUUGGCGUAAUGGUAACGGGUCUCCCUCCUGAGGAGAAGACUGCGGGUUCGAGUCCCGUUCGGAACG, the yeast fitness is at most 0.5.
Turning to GUUCCGUUGGCGUAAUGGUAACGCGUCUCCCUCCUAAGGCGAAGACUGCGGGUUCGAGUCCCGCACGGAACG, the yeast fitness was found to be 0.912.
With GUUACGUUGGCGUAAUGGUAACGCGUCUCCCUCCUAAGGAGAAGACUGCGGGUUUGAGUCCCGUACGGAACG the figure was 0.943; with GUUCCGUUGGCAUAAUGGUAACGCGUCUGCCUCCGAAGGAGAAGACUGCGGGUUCGAGUCUCGUACGGAACG, at most 0.5; with GUUCCGUUGGCGUGAUGGUAACGUGUCUCCCUCCUAAGGAGAAGACUGCGGGUUCGAGUCCCGUUCGGAACG, 0.54.
With GUUCCGUUGGCGUAAUGGUAACGCGUCUCCCUCCUAAGGAGAAGACUGCGGGUUUGAGUCCCGUACGGCACG, the yeast fitness turned out to be 0.762.
In the case of GUUCCGUUGGCGUAAUGGUAACGCCUCUACCUCCUAAGGAGAAGACUACGGGGUCGAGUCCCGUACGGAACG, the yeast fitness was at most 0.5.
With GUUAUGUUGGCGUAAUGGUAAUGCGUCUCCCUCAUAAGGAGAAGACUGCGGGUUCGAGUCCUGUACGGAUCG, the yeast fitness is at most 0.5.
GUUCCGUUGGCGUAAUGAUAACGCGUCUCCCUCCUAAGGAGAAGACUGCGGGUUAGAGUCCGGUACGGAACG: the yeast fitness was at most 0.5.
With GUUCCGUUGGCGUAAUGGUAACGCAUCUCACUCCUAAGGAGAAGGCUGCGGGUUCGAGUCCCGCACGGAACG the figure was 0.984; with GUUCCGUUGGCGUAAUCGAAACGCGUCUCUCUCCUGAGGAGAAGACUGCGGGUUCGAGUCCCGUACGGAGCG, at most 0.5.
Turning to GUUCCGUUGGCGUAAUGGUAACGCGUCUCCCUCCUAAGGAGAAGCCUGCGGGUUCGAGUCCCGUACCGAACG, the yeast fitness amounted to 0.639.
Take GUUCCGUUGACGUAAUGGUAACGCGUCUCCCUCCUAAGGUGAAGACUGCGGCUUCGAGUCCAGUCCGGAUCG: the yeast fitness came to 0.655.
For the variant GUUACGUUGGCGUGAUGGUAACGCGUCUCCCUCCUUAGGAGAAGACUGCGGGUUCGUGUCCCGUACGGAACG, the yeast fitness came to 0.953.
Take GUUCCGUUGGCGUAAUGGUAACGCGUGUCCCUCCUAAGGAGGAGACUGCGGGUUCGGGGCCCGUACGGAACG: the yeast fitness is at most 0.5.
On to GUUCCGUUGGUGUAAUGGUGACGCGUCUCCCUCCUCAGGAGAAGACUGGGGGUUCGAGUCGGGUACGGAACG, for which the yeast fitness is at most 0.5.
As for GUUCCGUUGGCGUAGUGGUAACGCGUCUCACUCCUAAGGAGAAGACUCCGGGUUCGAGUCCCGUACGGAACG, the yeast fitness is at most 0.5.
Turning to GUUCCGUUGGCGUAAUGGUAACGCGUAUCCCUCCUAAGGAGAAGAAUGCGGGUUCGAGUCCCGUACGGGACG, the yeast fitness was 0.582.
